Holding throughout (assay type): cell-based, human
Experiment [1] has as its system M21 cells. The experiment is described as follows: flow cytometry uptake, M21 cells. In short, it runs like this:
(§1)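 Cells (2×10^6) were incubated with fluorescently labelled cyclic RGD test peptide (30 μM) for 0, 10 or 30 min. They were washed with buffer and analysed by flow cytometry. The negative control received no peptide.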
(In general: In flow cytometry, cells or beads pass a laser one at a time.)

Another experiment deals with M21L cells. Kind of experiment: flow cytometry uptake, M21L cells. In short, it runs like this:
as §1

Experiment [2] deals with M21 cells. The experiment is described as follows: live cell imaging. In a few lines:
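Cells were grown overnight on glass-slip chambers and counterstained with LysoTracker Red DND-99. They were then incubated 10 min with fluorescent test peptide: 5 μM for the non-PEGylated peptide, 10 μM for the 5 kDa PEGylated peptide. Washing was careful but thorough. Confocal live-cell microscopy followed, with z-stacking and gain set in the peptide channel.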

Setting [3] is: peptide 30 μM, 0, 10, 30 min, 37 °C, medium without FCS.

As to “c(RGDw(pyren‐1‐yl)K(PEG5000)) [peptide 2]”, in the experiment with M21 cells [1] (M21 versus M21L cells, flow cytometry 30 μM plus imaging), the “mode of uptake (conclusion from flow cytometry and live cell imaging)” value was “integrin‐mediated endocytosis”. Besides, in the experiment with M21 cells [1] (peptide 30 μM, 0 min), the “0 min sample versus negative control (no peptide), M21” value is given as “largely overlaps with the 0 min samples”. In addition, in the experiment with M21 cells [1] (peptide 30 μM, 0, 10, 30 min), the “uptake selectivity M21 versus M21L, flow cytometry” value is given as “uptake of peptide 2 only by M21 cells”. Besides, the “flow cytometry fluorescence, M21” value in the experiment with M21 cells [1] (setting [3]) is “significant fluorescence”. Moreover, the “0 min sample versus negative control (no peptide), M21L” value in the experiment with M21L cells (peptide 30 μM, 0 min) was “largely overlaps with the 0 min samples”. In addition, the “flow cytometry fluorescence, M21L” value in the experiment on M21L cells (setting [3]) is on record as “not for αv deficient M21L cells”. Moreover, the “uptake in M21L cells (flow cytometry and live cell imaging)” value in the experiment on M21L cells (αv-deficient M21L cells) is “no uptake in αv‐deficient M21L cells”. Moreover, in the experiment on M21 cells [2] (LysoTracker Red DND-99, 10 min, 37 °C, peptide 1 5 μM, peptide 2 10 μM), the “colocalization with lysosomes, M21” value is on record as “colocalizes largely with lysosomes”. The “localization by z-stacking, M21” value with M21 cells [2] (Z-stack, peptide 10 μM, 10 min) is “presence of peptide inside the cells”.

Source of the values: PMC7064889 (Chembiochem, 2019).
